Results reported in ChEMBL document CHEMBL4196108, “5-Aroylindoles Act as Selective Histone Deacetylase 6 Inhibitors Ameliorating Alzheimer's Disease Phenotypes” (J Med Chem, 2018).
The source made the active and inactive calls.

What was measured:
[1] = tested on: Mus musculus; assay: In vivo inhibition of HDAC6 in scopolamine-treated 3xTg-AD transgenic mouse brain hippocampal CA1 region assessed as increase in acetyl-alpha-tubulin level at 50 mg/kg, po by Western blot analysis; type: functional, organism-based
Method in brief: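 Female 3xTg-AD mice, fed standard diet to 6 months of age, then dosed orally at 50 or 100 mg/kg once daily for three months. Brains removed; hippocampal tissue lysates immunoblotted for acetyl-α-tubulin and phospho-tau Ser396 and Ser404. Mean ± STD; one-way ANOVA.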

[2] = target: T1, Protein deacetylase HDAC6 (Mus musculus) (UniProt Q9Z2V5); assay: Inhibition of HDAC6 binding to HSP90 in mouse Neuro-2a cells transfected with pCAX FLAG APP and pRK5-EGFP-Tau P301L plasmids at 1 uM after 24 hrs by coimmunoprecipitation analysis; type: cell-based
T1 sequence (whole entry): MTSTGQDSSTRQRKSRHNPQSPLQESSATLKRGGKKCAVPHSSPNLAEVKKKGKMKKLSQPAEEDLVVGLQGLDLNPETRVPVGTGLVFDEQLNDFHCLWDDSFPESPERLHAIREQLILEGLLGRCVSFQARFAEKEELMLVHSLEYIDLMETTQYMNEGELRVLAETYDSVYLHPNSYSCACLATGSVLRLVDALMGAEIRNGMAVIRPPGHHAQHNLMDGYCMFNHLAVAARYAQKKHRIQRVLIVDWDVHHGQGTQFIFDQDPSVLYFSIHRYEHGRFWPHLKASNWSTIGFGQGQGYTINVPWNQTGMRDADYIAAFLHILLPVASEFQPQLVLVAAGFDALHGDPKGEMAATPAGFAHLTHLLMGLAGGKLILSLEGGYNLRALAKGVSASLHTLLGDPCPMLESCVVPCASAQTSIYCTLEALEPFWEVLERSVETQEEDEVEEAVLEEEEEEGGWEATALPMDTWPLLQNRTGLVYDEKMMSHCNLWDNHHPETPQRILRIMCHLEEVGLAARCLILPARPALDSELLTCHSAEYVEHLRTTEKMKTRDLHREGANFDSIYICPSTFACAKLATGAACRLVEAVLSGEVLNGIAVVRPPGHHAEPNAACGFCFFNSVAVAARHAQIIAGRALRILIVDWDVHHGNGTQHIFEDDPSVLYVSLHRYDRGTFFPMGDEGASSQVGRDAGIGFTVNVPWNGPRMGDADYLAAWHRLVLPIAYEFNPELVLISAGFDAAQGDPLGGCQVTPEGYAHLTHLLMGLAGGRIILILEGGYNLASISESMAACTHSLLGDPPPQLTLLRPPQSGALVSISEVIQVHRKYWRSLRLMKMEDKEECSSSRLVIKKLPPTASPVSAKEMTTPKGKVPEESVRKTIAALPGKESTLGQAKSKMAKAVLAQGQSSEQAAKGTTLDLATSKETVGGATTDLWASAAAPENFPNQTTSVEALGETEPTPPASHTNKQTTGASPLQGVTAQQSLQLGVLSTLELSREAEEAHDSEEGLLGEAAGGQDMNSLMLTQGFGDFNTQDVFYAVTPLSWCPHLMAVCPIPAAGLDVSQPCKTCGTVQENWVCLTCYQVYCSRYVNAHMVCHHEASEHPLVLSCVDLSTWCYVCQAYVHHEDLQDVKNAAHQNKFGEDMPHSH
Method in brief: (§1)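 SH-SY5Y and Neuro-2a cells cotransfected 24 h with APP695/Tau P301L plasmids, treated 24 h at 1 µM (ACY-1215 reference). 30 µg lysate immunoprecipitated overnight at 4 °C with anti-HDAC6 or anti-acetyl-lysine antibodies plus protein A/G beads, run on 8% SDS-PAGE, probed for Hsp90; Hsp70 by immunoblot. Three independent experiments.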

[3] = target: T2, Protein deacetylase HDAC6 (Homo sapiens) (UniProt Q9UBN7); assay: Inhibition of HDAC6 in human SH-SY5Y cells transfected with pCAX FLAG APP and pRK5-EGFP-Tau P301L plasmids assessed as increase in HSP90 acetylation at 1 uM after 24 hrs by coimmunoprecipitation analysis; type: cell-based; method in brief: as §1
T2 sequence (whole entry): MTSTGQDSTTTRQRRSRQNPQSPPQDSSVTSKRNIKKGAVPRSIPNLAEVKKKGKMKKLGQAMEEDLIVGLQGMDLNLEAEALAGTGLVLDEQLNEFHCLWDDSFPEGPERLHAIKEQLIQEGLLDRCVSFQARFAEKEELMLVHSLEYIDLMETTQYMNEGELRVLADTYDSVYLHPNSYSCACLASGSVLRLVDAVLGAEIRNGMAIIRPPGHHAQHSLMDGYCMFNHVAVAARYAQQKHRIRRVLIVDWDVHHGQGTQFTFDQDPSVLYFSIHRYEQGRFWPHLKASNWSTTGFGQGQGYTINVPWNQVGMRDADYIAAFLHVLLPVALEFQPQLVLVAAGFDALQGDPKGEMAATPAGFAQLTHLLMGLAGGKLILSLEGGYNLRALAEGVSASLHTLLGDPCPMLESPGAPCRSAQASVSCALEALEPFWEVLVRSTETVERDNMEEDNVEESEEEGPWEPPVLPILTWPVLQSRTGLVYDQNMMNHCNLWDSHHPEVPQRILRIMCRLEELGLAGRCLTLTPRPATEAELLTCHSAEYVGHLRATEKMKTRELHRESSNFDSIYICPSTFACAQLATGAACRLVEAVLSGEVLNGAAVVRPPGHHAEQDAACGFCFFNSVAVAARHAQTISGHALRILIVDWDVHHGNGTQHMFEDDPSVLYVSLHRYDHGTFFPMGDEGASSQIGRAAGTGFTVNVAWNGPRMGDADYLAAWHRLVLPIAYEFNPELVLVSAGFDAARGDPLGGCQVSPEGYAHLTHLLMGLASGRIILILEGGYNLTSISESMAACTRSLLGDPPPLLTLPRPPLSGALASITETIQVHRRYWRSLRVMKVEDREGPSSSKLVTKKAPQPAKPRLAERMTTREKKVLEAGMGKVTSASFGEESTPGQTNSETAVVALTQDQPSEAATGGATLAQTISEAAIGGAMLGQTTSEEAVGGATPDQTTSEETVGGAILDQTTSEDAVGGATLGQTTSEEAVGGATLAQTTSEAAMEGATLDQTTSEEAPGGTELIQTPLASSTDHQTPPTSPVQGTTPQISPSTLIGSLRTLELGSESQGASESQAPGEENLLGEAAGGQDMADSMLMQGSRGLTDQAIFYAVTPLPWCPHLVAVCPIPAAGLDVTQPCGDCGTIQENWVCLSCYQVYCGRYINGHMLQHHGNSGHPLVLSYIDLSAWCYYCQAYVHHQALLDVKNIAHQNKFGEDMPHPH

[4] = target: T2, Protein deacetylase HDAC6 (Homo sapiens); assay: Inhibition of HDAC6 in human SH-SY5Y cells transfected with pCAX FLAG APP and pRK5-EGFP-Tau P301L plasmids assessed as inhibition of amyloid beta (1 to 40)-induced Tau P301L mutant phosphorylation at 1 uM after 24 hrs by Western blot analysis

Measured: inhibition

COc1ccc(C(=O)c2ccc3c(ccn3Cc3ccc(C(=O)NO)cc3)c2)cc1
active: all assays above
